Data taken from ChEMBL document CHEMBL2010643 (Bioorg Med Chem Lett, 2012).
The source made the active and inactive calls. The rule behind the calls is not given here.

Assays:
Mus musculus [1] = assay: Inhibition of LRRK2 phosphorylation at Ser910 in C57BL/6 mouse kidney at 10 mg/kg, po administered for 8 hrs followed by 2 hrs dosing; type: functional, organism-based; parameters: dose 10 mg/kg
How it was run: (§1)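 Mice were dosed by oral gavage at 10 or 50 mg/kg. Brain, spleen and kidney were collected. Endogenous LRRK2 was resolved by SDS–PAGE and blotted with phospho-specific antibodies to Ser910 and Ser935 and with an antibody to total LRRK2.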

[2] = target: Serine/threonine-protein kinase pim-3 (Homo sapiens) (UniProt Q86V86); assay: Inhibition of PIM3 assessed as residual activity at 1 uM relative to control
[3] = target: Dual specificity mitogen-activated protein kinase kinase 2 (Homo sapiens) (UniProt P36507); assay: Inhibition of MKK2 assessed as residual activity at 10 uM relative to control
[4] = target: Death-associated protein kinase 1 (Homo sapiens) (UniProt P53355); assay: Inhibition of DAPK1 assessed as residual activity at 10 uM relative to control
[5] = target: Angiopoietin-1 receptor (Homo sapiens) (UniProt Q02763); assay: Inhibition of TIE2 assessed as residual activity at 10 uM relative to control
How it was run: (§2)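 Radioactivity-based enzymatic kinase assays run across a 124-kinase profiling panel (Dundee), reporting the remaining kinase activity relative to a control.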

[6] = target: Serine/threonine-protein kinase pim-1 (Homo sapiens) (UniProt P11309); assay: Inhibition of PIM1 assessed as residual activity at 10 uM relative to control
[7] = target: Calcium/calmodulin-dependent protein kinase kinase 2 (Homo sapiens) (UniProt Q96RR4); assay: Inhibition of CAMKKb assessed as residual activity at 1 uM relative to control
How it was run: (§3)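 Standard radioactivity-based enzymatic assays were run across a 124-kinase panel (Dundee profiling), with compound at 1 µM. Kinase activity was expressed relative to control.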

[8] = target: Dual specificity mitogen-activated protein kinase kinase 2 (Homo sapiens) (UniProt P36507); assay: Inhibition of MKK2 assessed as residual activity at 1 uM relative to control
Mus musculus [9] = assay: Inhibition of LRRK2 phosphorylation at Ser935 in C57BL/6 mouse spleen at 50 mg/kg, po administered for 8 hrs followed by 2 hrs dosing; type: functional, organism-based; parameters: dose 50 mg/kg; how it was run: as §1
[10] = target: Serine/threonine-protein kinase PAK 5 (Homo sapiens) (UniProt Q9P286); assay: Inhibition of PAK5 assessed as residual activity at 10 uM relative to control
[11] = target: Mitogen-activated protein kinase 15 (Homo sapiens) (UniProt Q8TD08); assay: Inhibition of ERK8 assessed as residual activity at 1 uM relative to control; how it was run: as §3
[12] = test system: Leucine-rich repeat serine/threonine-protein kinase 2 (Homo sapiens), Q5S007 [A2016T]; assay: Inhibition of LRRK2 A2016T mutant phosphorylation at Ser935 expressed in HEK293 cells at 1 to 3 uM after 90 mins by immunoblot analysis; type: cell-based
Mus musculus [13] = assay: Inhibition of LRRK2 phosphorylation at Ser935 in C57BL/6 mouse brain at 10 to 50 mg/kg, po administered for 8 hrs followed by 2 hrs dosing; type: functional, organism-based; how it was run: as §1
[14] = target: Tyrosine-protein kinase BTK (Homo sapiens) (UniProt Q06187); assay: Inhibition of BTK assessed as residual activity at 10 uM relative to control
[15] = target: Mitogen-activated protein kinase 13 (Homo sapiens) (UniProt O15264); assay: Inhibition of p38delta MAPK assessed as residual activity at 10 uM relative to control; how it was run: as §2
[16] = target: Glycogen synthase kinase-3 beta (Homo sapiens) (UniProt P49841); assay: Inhibition of GSK3b assessed as residual activity at 1 uM relative to control; how it was run: as §3
[17] = target: Maternal embryonic leucine zipper kinase (Homo sapiens) (UniProt Q14680); assay: Inhibition of MELK assessed as residual activity at 1 uM relative to control
[18] = target: Mitogen-activated protein kinase kinase kinase 1 (Homo sapiens) (UniProt Q13233); assay: Inhibition of MEKK1 assessed as residual activity at 10 uM relative to control
[19] = target: Serine/threonine-protein kinase N2 (Homo sapiens) (UniProt Q16513); assay: Inhibition of PRK2 assessed as residual activity at 1 uM relative to control
[20] = target: Serine/threonine-protein kinase PAK 5 (Homo sapiens) (UniProt Q9P286); assay: Inhibition of PAK5 assessed as residual activity at 1 uM relative to control
[21] = target: Serine/threonine-protein kinase 16 (Homo sapiens) (UniProt O75716); assay: Inhibition of MPSK1 assessed as residual activity at 1 uM relative to control
[22] = target: Receptor tyrosine-protein kinase erbB-4 (Homo sapiens) (UniProt Q15303); assay: Inhibition of HER4 assessed as residual activity at 1 uM relative to control; how it was run: as §3
[23] = test system: Leucine-rich repeat serine/threonine-protein kinase 2 (Homo sapiens), Q5S007 [A2016T]; assay: Inhibition of LRRK2 A2016T mutant phosphorylation at Ser910 expressed in HEK293 cells at 1 to 3 uM after 90 mins by immunoblot analysis; type: cell-based
Mus musculus [24] = assay: Inhibition of LRRK2 phosphorylation at Ser910 in C57BL/6 mouse kidney at 50 mg/kg, po administered for 8 hrs followed by 2 hrs dosing; type: functional, organism-based; parameters: dose 50 mg/kg; how it was run: as §1
[25] = target: Mitogen-activated protein kinase kinase kinase 1 (Homo sapiens) (UniProt Q13233); assay: Inhibition of MEKK1 assessed as residual activity at 1 uM relative to control
[26] = target: Ribosomal protein S6 kinase beta-1 (Homo sapiens) (UniProt P23443); assay: Inhibition of S6K1 assessed as residual activity at 1 uM relative to control
[27] = target: Death-associated protein kinase 1 (Homo sapiens) (UniProt P53355); assay: Inhibition of DAPK1 assessed as residual activity at 1 uM relative to control; how it was run: as §3
[28] = Half life in Swiss albino mouse at 1 mg/kg, iv; type: ADME, organism-based; parameters: dose 1 mg/kg, route intravenous; conditions: in vivo
How it was run: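 Male Swiss Albino mice were given a single dose, either intravenous at 1 mg/kg or oral at 10 mg/kg. AUClast was measured in plasma and in brain. Half-life, plasma clearance, volume of distribution and oral bioavailability were derived from the plasma data.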

[29] = target: Protein kinase C alpha type (Homo sapiens) (UniProt P17252); assay: Inhibition of PKCalpha assessed as residual activity at 10 uM relative to control
[30] = target: Inhibitor of nuclear factor kappa-B kinase subunit beta (Homo sapiens) (UniProt O14920); assay: Inhibition of IKKbeta assessed as residual activity at 10 uM relative to control
[31] = target: Proto-oncogene tyrosine-protein kinase Src (Homo sapiens) (UniProt P12931); assay: Inhibition of Src assessed as residual activity at 1 uM relative to control
[32] = target: Serine/threonine-protein kinase 26 (Homo sapiens) (UniProt Q9P289); assay: Inhibition of MST4 assessed as residual activity at 10 uM relative to control
[33] = target: Leucine-rich repeat serine/threonine-protein kinase 2 (Mus musculus) (UniProt Q5S006); assay: Inhibition of wild type LRRK2 phosphorylation at Ser910 in mouse 3T3 cells after 90 mins by Western blot analysis; type: cell-based
How it was run: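 Mouse Swiss 3T3 cells treated with DMSO or increasing inhibitor concentrations for 90 min. Endogenous LRRK2 in lysates immunoblotted with purified phospho-specific antibodies to Ser910 and Ser935 and with a total LRRK2 antibody. Blots done in duplicate, representative of at least two independent experiments.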

Leucine-rich repeat serine/threonine-protein kinase 2 (Homo sapiens), Q5S007 [A2016T], sequence (Q5S007 whole entry A2016T): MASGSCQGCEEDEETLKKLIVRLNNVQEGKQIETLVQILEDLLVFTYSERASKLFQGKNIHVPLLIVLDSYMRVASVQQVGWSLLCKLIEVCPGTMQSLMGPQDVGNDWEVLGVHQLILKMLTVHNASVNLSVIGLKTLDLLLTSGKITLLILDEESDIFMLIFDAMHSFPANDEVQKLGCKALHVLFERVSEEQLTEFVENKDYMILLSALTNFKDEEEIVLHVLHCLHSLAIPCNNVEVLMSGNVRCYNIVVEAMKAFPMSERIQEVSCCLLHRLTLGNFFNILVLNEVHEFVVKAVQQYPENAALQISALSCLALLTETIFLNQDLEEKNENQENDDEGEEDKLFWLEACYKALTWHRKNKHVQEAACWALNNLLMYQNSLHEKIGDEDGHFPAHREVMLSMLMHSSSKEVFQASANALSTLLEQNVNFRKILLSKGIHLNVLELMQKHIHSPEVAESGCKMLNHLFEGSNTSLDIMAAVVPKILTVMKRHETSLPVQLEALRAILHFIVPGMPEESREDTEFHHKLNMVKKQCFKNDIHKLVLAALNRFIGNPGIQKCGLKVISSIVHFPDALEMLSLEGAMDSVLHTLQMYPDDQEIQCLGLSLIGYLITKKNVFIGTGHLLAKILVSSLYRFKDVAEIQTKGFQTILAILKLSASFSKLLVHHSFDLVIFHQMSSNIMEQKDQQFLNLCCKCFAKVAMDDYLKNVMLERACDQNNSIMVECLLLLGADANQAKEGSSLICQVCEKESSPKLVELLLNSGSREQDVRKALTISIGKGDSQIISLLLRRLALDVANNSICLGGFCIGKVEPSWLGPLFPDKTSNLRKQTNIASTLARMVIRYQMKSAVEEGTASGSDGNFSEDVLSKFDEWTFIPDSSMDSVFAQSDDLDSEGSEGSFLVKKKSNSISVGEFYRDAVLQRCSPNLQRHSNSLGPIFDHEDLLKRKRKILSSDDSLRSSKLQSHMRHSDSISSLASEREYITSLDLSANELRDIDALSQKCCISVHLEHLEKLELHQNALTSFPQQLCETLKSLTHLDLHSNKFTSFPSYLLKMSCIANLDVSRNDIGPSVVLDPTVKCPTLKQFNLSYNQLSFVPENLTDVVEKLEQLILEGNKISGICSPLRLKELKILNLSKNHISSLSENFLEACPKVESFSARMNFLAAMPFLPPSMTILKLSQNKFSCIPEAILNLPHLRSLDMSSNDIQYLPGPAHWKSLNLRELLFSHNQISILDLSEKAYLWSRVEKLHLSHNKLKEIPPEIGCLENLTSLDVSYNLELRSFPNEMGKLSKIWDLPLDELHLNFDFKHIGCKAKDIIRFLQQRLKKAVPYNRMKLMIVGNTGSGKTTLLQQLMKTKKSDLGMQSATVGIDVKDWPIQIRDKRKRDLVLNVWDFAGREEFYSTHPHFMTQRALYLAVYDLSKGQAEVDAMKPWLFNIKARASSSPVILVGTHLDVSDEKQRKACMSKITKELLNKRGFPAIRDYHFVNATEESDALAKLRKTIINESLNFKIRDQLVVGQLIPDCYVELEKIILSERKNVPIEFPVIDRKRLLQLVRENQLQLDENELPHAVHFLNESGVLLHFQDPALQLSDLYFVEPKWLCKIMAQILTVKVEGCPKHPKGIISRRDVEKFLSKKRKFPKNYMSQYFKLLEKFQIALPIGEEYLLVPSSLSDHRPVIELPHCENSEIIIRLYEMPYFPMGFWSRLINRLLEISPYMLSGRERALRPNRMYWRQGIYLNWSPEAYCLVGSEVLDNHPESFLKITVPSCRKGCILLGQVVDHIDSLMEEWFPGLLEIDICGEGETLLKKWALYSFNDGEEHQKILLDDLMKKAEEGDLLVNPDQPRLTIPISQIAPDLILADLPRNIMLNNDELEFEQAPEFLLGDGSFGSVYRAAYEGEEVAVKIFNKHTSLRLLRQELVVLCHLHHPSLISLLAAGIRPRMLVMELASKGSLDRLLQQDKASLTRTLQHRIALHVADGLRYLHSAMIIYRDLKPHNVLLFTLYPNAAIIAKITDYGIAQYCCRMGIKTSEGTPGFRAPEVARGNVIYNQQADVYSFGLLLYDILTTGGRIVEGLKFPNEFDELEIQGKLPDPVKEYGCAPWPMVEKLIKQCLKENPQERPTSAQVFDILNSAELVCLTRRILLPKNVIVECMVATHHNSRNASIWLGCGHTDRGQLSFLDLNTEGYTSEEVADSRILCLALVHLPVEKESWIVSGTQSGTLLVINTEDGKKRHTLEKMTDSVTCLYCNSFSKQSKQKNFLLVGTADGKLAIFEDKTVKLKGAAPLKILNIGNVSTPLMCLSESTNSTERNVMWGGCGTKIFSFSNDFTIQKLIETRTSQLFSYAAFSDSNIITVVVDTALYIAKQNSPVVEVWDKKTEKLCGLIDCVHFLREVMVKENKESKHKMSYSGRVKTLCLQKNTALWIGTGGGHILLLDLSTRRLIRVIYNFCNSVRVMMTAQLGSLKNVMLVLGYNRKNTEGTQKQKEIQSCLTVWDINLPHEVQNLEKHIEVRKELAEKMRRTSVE
Mitogen-activated protein kinase kinase kinase 1 (Homo sapiens), sequence (Q13233 whole entry): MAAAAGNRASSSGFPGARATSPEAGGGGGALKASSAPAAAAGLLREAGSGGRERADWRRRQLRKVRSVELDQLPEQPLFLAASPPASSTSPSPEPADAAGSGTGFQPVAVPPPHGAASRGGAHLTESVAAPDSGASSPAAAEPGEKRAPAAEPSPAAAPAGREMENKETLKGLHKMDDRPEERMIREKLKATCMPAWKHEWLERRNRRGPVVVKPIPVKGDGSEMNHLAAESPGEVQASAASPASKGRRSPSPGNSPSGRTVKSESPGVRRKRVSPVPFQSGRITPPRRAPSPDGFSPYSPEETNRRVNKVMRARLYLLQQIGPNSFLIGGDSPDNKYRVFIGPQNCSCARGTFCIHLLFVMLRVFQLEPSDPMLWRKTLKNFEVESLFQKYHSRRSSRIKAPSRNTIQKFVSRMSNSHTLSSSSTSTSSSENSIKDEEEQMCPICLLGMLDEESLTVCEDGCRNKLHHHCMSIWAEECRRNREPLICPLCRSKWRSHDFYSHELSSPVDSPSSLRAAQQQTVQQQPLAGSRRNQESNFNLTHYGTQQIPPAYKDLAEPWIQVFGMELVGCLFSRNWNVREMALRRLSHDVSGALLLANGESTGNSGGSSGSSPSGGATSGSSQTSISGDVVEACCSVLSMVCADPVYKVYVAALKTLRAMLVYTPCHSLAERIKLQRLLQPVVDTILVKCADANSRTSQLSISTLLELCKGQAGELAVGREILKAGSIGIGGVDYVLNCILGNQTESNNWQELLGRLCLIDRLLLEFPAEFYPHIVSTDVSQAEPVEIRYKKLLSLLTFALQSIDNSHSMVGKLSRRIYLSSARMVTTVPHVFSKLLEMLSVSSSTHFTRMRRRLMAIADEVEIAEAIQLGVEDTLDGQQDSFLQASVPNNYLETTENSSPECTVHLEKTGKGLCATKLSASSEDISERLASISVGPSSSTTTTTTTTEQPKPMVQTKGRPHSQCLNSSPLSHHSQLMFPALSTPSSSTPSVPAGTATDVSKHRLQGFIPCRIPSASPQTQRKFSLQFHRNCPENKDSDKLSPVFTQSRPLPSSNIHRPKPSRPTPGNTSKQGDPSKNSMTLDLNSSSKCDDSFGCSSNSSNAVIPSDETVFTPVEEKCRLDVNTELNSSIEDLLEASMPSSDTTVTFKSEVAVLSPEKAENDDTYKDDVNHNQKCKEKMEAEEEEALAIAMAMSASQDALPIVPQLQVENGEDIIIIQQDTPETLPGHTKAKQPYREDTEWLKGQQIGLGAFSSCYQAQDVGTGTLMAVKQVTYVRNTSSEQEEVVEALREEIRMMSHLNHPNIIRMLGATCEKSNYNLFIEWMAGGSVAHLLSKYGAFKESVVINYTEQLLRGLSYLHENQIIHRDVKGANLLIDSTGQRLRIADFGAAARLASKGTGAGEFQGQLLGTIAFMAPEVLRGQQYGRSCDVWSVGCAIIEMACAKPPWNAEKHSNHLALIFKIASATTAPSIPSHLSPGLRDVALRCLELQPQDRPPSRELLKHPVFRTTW
Dual specificity mitogen-activated protein kinase kinase 2 (Homo sapiens), sequence (P36507 whole entry): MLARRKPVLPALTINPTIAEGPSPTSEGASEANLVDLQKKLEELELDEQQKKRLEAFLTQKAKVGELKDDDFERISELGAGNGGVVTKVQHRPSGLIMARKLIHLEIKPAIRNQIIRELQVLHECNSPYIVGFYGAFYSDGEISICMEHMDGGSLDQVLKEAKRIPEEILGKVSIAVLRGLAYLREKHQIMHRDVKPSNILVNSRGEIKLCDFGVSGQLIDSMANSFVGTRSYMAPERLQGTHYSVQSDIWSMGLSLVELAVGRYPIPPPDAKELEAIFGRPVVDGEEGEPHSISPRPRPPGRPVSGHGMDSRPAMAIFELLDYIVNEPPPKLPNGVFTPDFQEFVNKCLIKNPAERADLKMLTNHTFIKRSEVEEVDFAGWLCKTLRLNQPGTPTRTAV
Ribosomal protein S6 kinase beta-1 (Homo sapiens), sequence (P23443 whole entry, looked up): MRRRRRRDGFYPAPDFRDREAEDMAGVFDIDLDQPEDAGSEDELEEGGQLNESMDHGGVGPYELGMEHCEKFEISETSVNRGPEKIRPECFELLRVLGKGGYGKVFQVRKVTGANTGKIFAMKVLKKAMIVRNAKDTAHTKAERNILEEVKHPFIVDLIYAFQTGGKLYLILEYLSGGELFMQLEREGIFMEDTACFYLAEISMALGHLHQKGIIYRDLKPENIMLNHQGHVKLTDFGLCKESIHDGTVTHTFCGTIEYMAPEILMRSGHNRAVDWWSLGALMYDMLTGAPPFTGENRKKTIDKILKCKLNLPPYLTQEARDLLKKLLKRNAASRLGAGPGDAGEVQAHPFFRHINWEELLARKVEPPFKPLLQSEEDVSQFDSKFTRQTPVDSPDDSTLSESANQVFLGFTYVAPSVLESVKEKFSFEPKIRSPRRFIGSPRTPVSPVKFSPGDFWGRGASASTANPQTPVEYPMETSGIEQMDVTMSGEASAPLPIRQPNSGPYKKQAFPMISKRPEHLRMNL

- Activity [2]: 106%
- Activity [3]: 30%
- Activity [5]: 5%
- Activity [6]: 101%
- Activity [7]: 9%
- Activity [8]: 69%
- Activity [10]: 35%
- inhibition [12]: Active
- Activity [14]: 38%
- Activity [15]: 87%
- Activity [16]: 104%
- Activity [17]: 71%
- Activity [18]: 104%
- Activity [19]: 51%
- Activity [20]: 66%
- Activity [21]: 102%
- Activity [22]: 36%
- inhibition [23]: Active
- Activity [25]: 109%
- Activity [26]: 99%
- half-life [28]: 679 min
- Activity [29]: 122%
- Activity [30]: 107%
- Activity [31]: 44%
- Activity [32]: 55%
- inhibition [33]: Dose-dependent effect
SMILES: COc1cc(N2CCC(N3CCN(C)CC3)CC2)ccc1Nc1ncc(Cl)c(Nc2ccccc2S(=O)(=O)C(C)C)n1 [TAE-684]
- inhibition (Mus musculus [1]): Active
- Activity [4]: 79%
- inhibition (Mus musculus [9]): Active
- Activity [11]: 47%
- inhibition (Mus musculus [13]): inactive
- inhibition (Mus musculus [24]): Active
- Activity [27]: 98%
